Measured values of several laboratories.
Protocols differ between the studies behind these lines.
Target: Mitogen-activated protein kinase kinase kinase 5 (MAP3K5, Homo sapiens, UniProt Q99683)
Sequence (Q99683 1-1374, as in one of the studies): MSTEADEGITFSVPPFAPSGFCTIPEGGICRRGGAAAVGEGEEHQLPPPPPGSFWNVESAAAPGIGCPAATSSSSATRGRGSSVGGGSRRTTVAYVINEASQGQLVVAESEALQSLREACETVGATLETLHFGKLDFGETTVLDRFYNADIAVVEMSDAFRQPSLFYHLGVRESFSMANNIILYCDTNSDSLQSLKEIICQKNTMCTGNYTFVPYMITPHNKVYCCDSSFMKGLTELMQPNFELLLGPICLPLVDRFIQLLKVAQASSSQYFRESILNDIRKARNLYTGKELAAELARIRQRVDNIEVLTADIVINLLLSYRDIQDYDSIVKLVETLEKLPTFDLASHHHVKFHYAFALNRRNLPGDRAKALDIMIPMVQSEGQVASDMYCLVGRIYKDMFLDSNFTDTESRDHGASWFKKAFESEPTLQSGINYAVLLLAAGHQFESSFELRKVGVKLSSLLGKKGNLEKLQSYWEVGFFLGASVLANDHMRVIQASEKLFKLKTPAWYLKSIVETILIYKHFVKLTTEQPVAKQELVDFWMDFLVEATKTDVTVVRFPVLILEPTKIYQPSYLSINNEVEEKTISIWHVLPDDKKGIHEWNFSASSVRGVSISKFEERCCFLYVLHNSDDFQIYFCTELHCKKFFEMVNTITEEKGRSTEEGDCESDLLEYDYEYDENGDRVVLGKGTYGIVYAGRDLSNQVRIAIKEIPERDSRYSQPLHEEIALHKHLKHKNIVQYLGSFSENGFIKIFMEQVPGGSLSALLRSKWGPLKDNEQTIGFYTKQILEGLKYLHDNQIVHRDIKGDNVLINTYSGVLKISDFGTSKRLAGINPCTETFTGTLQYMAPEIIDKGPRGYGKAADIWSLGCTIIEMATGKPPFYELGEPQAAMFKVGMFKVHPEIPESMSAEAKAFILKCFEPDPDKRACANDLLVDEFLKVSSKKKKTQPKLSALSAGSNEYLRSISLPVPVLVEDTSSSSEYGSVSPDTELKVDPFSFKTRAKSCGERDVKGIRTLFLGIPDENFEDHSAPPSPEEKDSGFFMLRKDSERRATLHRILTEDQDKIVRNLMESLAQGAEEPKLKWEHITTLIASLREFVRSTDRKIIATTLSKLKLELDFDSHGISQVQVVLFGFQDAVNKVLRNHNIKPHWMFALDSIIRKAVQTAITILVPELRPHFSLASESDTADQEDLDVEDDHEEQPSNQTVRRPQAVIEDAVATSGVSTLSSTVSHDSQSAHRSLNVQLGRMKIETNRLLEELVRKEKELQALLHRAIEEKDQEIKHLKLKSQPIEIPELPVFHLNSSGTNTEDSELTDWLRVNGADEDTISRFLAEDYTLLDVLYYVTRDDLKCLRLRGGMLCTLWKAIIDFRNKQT

| Structure (SMILES) | read-out | action | technique | cells | tested at | quantity | value |
| --- | --- | --- | --- | --- | --- | --- | --- |
| COc1cc(Nc2cnc(C#N)c(O[C@H](C)CN(C)C)n2)ncc1-c1cnn(C)c1 | enzyme activity | inhibitor | radiometric | – | 10 µM | remaining activity | 67% |
| COc1cc(Cl)c(C(=O)N[C@@H](CN[C@H]2CC[C@@H](N)CC2)Cc2ccc(C#N)cc2)cc1-c1ccc(CN[C@H](C)c2ccc(C)cc2)o1 | enzyme activity | inhibitor | – | – | 1 µM | remaining activity | 94% |
| O=C(Nc1cnn(-c2csc(C(=O)NC3COC3)c2)c1)Nc1c(F)cccc1Cl | enzyme activity | inhibitor | – | – | 5 µM | remaining activity | 91.1% |
| CC(C)(O)[C@H]1CC[C@H](Nc2ccc3ncc(-c4cccc(C(F)(F)F)c4)n3n2)CC1 | enzyme activity | inhibitor | – | – | 1 µM | remaining activity | 96.7% |
| CO[C@@H](C)c1c(Nc2ccc([C@@H](N(C)C(=O)C3CCS(=O)(=O)CC3)C(F)(F)F)cc2)cnc2cc(Cl)nn12 | cell-free assay | – | competition with immobilised ligand | – | 1 µM | remaining binding | 81% |
| CNC(=O)c1cc(Oc2ccc(NC(=O)Nc3ccc(Cl)c(C(F)(F)F)c3)cc2)ccn1 | enzyme activity | inhibitor | – | – | 0.3 µM | inhibition | 0% |
| CN(C(=O)c1ccccc1)c1cc(N(C)c2ccc3c(c2)CCc2ccc(C(=O)NCCN4CCOCC4)cc2C3=O)ccc1F | cell-free assay | – | competition with immobilised ligand | – | 1 µM | remaining binding | 100% |
| CNCc1ccc(-c2cc(-c3nc(-c4ccc(S(=O)(=O)C(C)C)cc4)cnc3N)on2)cc1 | enzyme activity | inhibitor | – | – | 2 µM | inhibition | 0% |
| CCN1CCN(Cc2ccc(NC(=O)c3ccc(C)c(/C=C/c4cnc5[nH]ccc5c4OC)c3)cc2C(F)(F)F)CC1 | target engagement in cells | inhibitor | chemoproteomics | A-375 | 5 µM | inhibition | -35.5% |
| Cc1ccc(C(=O)Nc2ccc(CN3CCN(C)CC3)c(C(F)(F)F)c2)cc1C#Cc1cnc2cccnn12 | enzyme activity | inhibitor | – | – | 23.5 nM | remaining activity | 100% |
| Cn1c2c(Cl)c(Cl)ccc2c2cc[nH]c(=O)c21 | thermal stability | – | DSF | – | 10 µM | ΔTm | 2.1 °C |
| CC1=C(C#N)[C@@H](c2ccc3[nH]nc(C)c3c2)C(C#N)=C(c2ccc(Cl)cc2)N1 | cell-free assay | – | competition with immobilised ligand | – | 1 µM | remaining binding | 100% |
| CCCCNc1ncc2c(-c3ccc(F)cc3)nn(C[C@H]3CC[C@H](N)CC3)c2n1 | target engagement in cells | inhibitor | chemoproteomics | – | 20 mM | inhibition | -10.7% |
| CC(C)c1ccc(NC(=O)c2cccs2)c(-c2nc3ccccc3[nH]c2=O)c1 | enzyme activity | inhibitor | – | – | 1 µM | activity vs control | 107% |
| CCCOc1ccc(OC)c(F)c1C(=O)c1ccc(C(=O)N[C@@H]2CNC[C@H]2NC(=O)c2ccc3[nH]ncc3c2)cc1 | enzyme activity | inhibitor | – | – | 10 µM | remaining activity | 83% |
| Cn1nc(C(F)(F)F)cc1-c1cnc(N2CCc3cc(S(=O)(=O)Nc4c(F)cc(Cl)cc4F)cc(N4CCCC4=O)c32)nc1 | cell-free assay | – | competition with immobilised ligand | – | 1 µM | remaining binding | 100% |
| CCN1CCN(Cc2ccc(NC(=O)c3ccc(C)c(Oc4ccnc5[nH]ccc45)c3)cc2C(F)(F)F)CC1 | target engagement in cells | inhibitor | chemoproteomics | A-375 | 0.5 µM | inhibition | -10.5% |
| Cc1noc([C@H]2C[C@@H](c3ccc(C(F)(F)F)cc3)CN(C(=O)N3CCS(=O)(=O)C3)C2)n1 | cell-free assay | – | competition with immobilised ligand | – | 1 µM | remaining binding | 100% |
| Cn1c2c(c3ccc(Cl)c(Cl)c31)C(C#N)C1(CCNCC1)NC2=O (racemic) | thermal stability | – | DSF | – | 10 µM | ΔTm | 0.1 °C |

| Structure (SMILES) | read-out | action | technique | cells | tested at | quantity | value |
| --- | --- | --- | --- | --- | --- | --- | --- |
| FC(F)c1nc2ccccc2n1-c1nc(N2CCOCC2)nc(N2CCOCC2)n1 | enzyme activity | inhibitor | – | – | 10 µM | remaining activity | 90% |
| CCC1(CC)NC(=O)c2c(c3ccc(Cl)c(Cl)c3n2C)C1C#N (stereo not shown) | thermal stability | – | DSF | – | 10 µM | ΔTm | 0.7 °C |
| CC(=O)N1CCC(c2ccc(C(=O)NC3=NCCN3)cc2C(F)(F)F)CC1 | cell-free assay | – | competition with immobilised ligand | – | 1 µM | remaining binding | 100% |
| C[S+]([O-])c1ccc(-c2nc(-c3ccncc3)c(-c3ccc(F)cc3)[nH]2)cc1 (stereo not shown) | cell-free assay | – | – | – | 0.5 µM | remaining signal | 107% |
| Cc1ccc(Nc2nccc(N(C)c3ccc4c(C)n(C)nc4c3)n2)cc1S(N)(=O)=O | enzyme activity | inhibitor | – | – | 0.3 µM | inhibition | 6% |
| CCN(CC)c1ccc(C2=NNC(=O)CC2C)cc1[N+](=O)[O-] (stereo not shown) | enzyme activity | inhibitor | – | – | 10 µM | remaining activity | 101% |
| CCOc1cc(-c2nncn2C)ccc1Nc1ncc2cc(C)nc(NCC(C)(C)C)c2n1 | cell-free assay | – | TR-FRET | – | 1 µM | inhibition | ≤ 15% |
| CCCCN(CCCC)C(=O)CN1C[C@H](c2cc(OC)c3c(c2)OCO3)[C@@H](C(=O)O)[C@@H]1CC(C)(C)CCC | cell-free assay | – | competition with immobilised ligand | – | 1 µM | remaining binding | 100% |
| Cn1c2c(c3ccc(Cl)c(Cl)c31)C(C#N)C(C)(C)NC2=O (stereo not shown) | thermal stability | – | DSF | – | 10 µM | ΔTm | 2.6 °C |
| CCN(CC)CCNC(=O)c1c(C)[nH]c(/C=C2\C(=O)Nc3ccc(F)cc32)c1C | enzyme activity | inhibitor | – | – | 0.3 µM | inhibition | 4% |
| CC/C(=N\NC(=O)NCc1cccc(O)c1)c1ccc(O)c(C)c1O | enzyme activity | inhibitor | – | – | 0.1 µM | inhibition | 4% |
| CC(C)(C)c1nc2c(s1)c1nc(N)ncc1c1ccc(NS(=O)(=O)c3c(F)cccc3F)c(F)c12 | enzyme activity | inhibitor | radiometric | – | 1 µM | remaining activity | 104% |
| CCN1CCC2(CC1)NC(=O)c1c(c3ccc(Cl)c(Cl)c3n1C)C2C#N (racemic) | thermal stability | – | DSF | – | 10 µM | ΔTm | 0.1 °C |
| CNC(=O)Nc1ccc2c(c1)[C@@]1(CC2)OC(=O)N(CC(=O)N(Cc2ccc(F)cc2)[C@@H](C)C(F)(F)F)C1=O | cell-free assay | – | competition with immobilised ligand | – | 1 µM | remaining binding | 100% |
| FC(F)(F)Oc1cccc(-c2cnc3ccc(-c4ccncc4)nn23)c1 | enzyme activity | inhibitor | radiometric | – | 1 µM | activity vs control | 88% |
| Cn1c2c(Cl)c(Cl)ccc2c2cc(N)[nH]c(=O)c21 | thermal stability | – | DSF | – | 10 µM | ΔTm | 1.5 °C |
| Oc1cccc(-c2nc(N3CCOCC3)c3oc4ncccc4c3n2)c1 | enzyme activity | inhibitor | – | – | 10 µM | remaining activity | 101% |
| O=C1NC(=O)c2cc(Nc3ccc(F)cc3)c(Nc3ccc(F)cc3)cc21 | cell-free assay | – | – | – | 0.5 µM | remaining signal | 96.6% |
